In ChEMBL document CHEMBL4017549, “Structural Basis of Inhibition of ERα-Coactivator Interaction by High-Affinity N-Terminus Isoaspartic Acid Tethered Helical Peptides” (J Med Chem, 2017):
Activity calls are given as the source filed them. No cut-off for these calls is given here.

How the values were obtained:
Progesterone receptor = target: T1, Progesterone receptor (Homo sapiens, UniProt P06401); experiment: Binding affinity to recombinant human GST-tagged PGR LBD (678 to 933 residues) expressed in Escherichia coli BL21 star(DE3) after 40 mins in presence of progesterone by fluorescence polarization assay
T1 sequence (P06401 whole entry): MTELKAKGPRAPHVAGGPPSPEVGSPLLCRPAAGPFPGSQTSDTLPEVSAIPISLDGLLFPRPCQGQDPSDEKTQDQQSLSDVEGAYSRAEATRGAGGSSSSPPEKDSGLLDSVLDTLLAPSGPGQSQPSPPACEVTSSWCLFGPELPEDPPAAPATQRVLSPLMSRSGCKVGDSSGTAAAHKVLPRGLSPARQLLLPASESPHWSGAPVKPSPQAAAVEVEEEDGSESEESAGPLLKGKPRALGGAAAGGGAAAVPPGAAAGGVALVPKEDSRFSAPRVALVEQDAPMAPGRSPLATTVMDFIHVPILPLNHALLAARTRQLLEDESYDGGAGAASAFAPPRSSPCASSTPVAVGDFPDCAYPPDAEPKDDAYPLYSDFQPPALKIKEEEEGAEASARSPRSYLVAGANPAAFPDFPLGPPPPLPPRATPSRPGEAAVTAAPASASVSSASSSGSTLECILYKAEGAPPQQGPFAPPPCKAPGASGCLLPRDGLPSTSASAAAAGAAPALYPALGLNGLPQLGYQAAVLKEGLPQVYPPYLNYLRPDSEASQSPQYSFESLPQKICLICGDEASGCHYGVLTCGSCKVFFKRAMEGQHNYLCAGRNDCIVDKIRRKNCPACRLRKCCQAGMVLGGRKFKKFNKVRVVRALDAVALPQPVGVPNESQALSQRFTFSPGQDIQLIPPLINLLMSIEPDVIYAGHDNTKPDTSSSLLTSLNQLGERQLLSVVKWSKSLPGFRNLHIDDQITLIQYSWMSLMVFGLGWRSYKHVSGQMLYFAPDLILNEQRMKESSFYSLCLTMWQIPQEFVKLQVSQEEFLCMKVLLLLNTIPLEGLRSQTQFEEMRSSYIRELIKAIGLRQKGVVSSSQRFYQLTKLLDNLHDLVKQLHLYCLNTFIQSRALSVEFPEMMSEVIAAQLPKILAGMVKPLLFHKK
Outline: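 FITC-labelled peptide at 10 nM final with increasing GST-PgR LBD in 20 mM Tris-HCl pH 8.0, 150 mM NaCl, 5% glycerol, 1 mM TCEP plus 10 μM progesterone. 40 min dark incubation, polarization at 298 K (ex 480/em 535 nm). KD by nonlinear regression against protein concentration.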

[1] = target: T2, Estrogen receptor (Homo sapiens) (UniProt P03372); experiment: Binding affinity to recombinant human GFP-fused ERalpha LBD (301 to 553 residues) expressed in Escherichia coli BL21(DE3) in presence of 17beta-estradiol by ITC
T2 sequence (whole entry): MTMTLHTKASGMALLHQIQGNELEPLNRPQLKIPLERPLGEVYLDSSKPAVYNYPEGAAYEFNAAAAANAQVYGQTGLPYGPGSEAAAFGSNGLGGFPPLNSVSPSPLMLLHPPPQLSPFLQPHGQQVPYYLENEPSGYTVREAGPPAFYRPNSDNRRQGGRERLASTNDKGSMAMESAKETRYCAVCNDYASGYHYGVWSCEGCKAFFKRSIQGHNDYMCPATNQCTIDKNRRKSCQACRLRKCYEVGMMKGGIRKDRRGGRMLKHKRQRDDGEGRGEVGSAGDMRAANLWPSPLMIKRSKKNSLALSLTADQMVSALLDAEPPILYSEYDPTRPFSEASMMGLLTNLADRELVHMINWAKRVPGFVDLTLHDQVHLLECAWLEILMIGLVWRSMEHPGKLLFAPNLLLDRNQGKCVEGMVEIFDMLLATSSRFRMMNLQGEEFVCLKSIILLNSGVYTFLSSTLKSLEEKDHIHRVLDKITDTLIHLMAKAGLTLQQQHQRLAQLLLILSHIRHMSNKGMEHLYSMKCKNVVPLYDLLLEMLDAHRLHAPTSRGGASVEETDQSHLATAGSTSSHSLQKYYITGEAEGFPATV
Outline: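 ITC at 25 °C. 2 μL injections of 50 μM peptide into 5 μM ERα LBD in 50 mM Tris pH 8.0, 150 mM NaCl, 1 mM TCEP, 0.1 mM 17β-estradiol. Binding isotherm fitted for affinity.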

[2] = Drug uptake in human MCF7 cells assessed per million cells at 5 uM after 3 hrs by FACS analysis; type: ADME, cell-based; settings: mcf7, 3 h
Outline: (§1)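 Adherent cells seeded overnight, then exposed to 5 μM FITC-labelled peptide or DMSO in FBS-free medium, 3 h, 37 °C. After PBS washes (three), about 10000 cells per sample analysed by flow cytometry; mean cellular fluorescence intensity calculated. More than two independent experiments, SEM.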

Estrogen receptor = target: T3, Estrogen receptor (Homo sapiens, UniProt P03372); experiment: Binding affinity to recombinant human GFP-fused ERalpha LBD (301 to 553 residues) expressed in Escherichia coli BL21(DE3) after 40 mins in presence of 17beta-estradiol by fluorescence polarization assay
T3 sequence (P03372 whole entry): T2 sequence (whole entry)

Estrogen receptor beta = Estrogen receptor beta (Homo sapiens, UniProt Q92731); experiment: Binding affinity to recombinant human GFP-fused ERbeta LBD (259 to 498 residues) expressed in Escherichia coli BL21(DE3) after 40 mins in presence of 17beta-estradiol by fluorescence polarization assay
Outline: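 FITC-labelled peptide at 10 nM final, titrated with increasing purified LBD (ERβ LBD carrying C334S, C369S, C481S) in 20 mM Tris-HCl pH 8.0, 150 mM NaCl, 5% glycerol, 1 mM TCEP with 10 μM 17β-estradiol. Incubated 40 min in the dark, polarization read at 298 K (ex 480/em 535 nm). KD from nonlinear regression of polarization versus protein concentration.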

[3] = Drug uptake in human U2OS cells assessed per million cells at 5 uM after 3 hrs by FACS analysis; type: ADME, cell-based; outline: as §1
[4] = Drug uptake in human MCF7 cell nucleus at 5 uM after 3 hrs in presence of 10 nM E2 by DAPI-staining based confocal laser scanning microscopic analysis
Homo sapiens = species on record: Homo sapiens; experiment: Selectivity ratio of Kd for recombinant human GST-tagged PGR LBD ([…] residues) to Kd for recombinant human ERalpha LBD (301 to 553 residues)
Outline: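 Ratio of KD values, each from fluorescence polarization of 10 nM FITC-peptide titrated with the respective LBD after 40 min in the dark at 298 K, with the matching ligand in buffer (10 μM 17β-estradiol, progesterone or vitamin D3).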

[5] = target: T2, Estrogen receptor (Homo sapiens); experiment: Binding affinity to recombinant human GFP-fused ERalpha LBD (301 to 553 residues) expressed in Escherichia coli BL21(DE3) in presence of ERalpha inhibitor 4-hydroxytamoxifen by ITC
Outline: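 ITC at 25 °C. 50 μM peptide injected in 2 μL steps into 5 μM ERα LBD in 50 mM Tris pH 8.0, 150 mM NaCl, 1 mM TCEP containing 0.1 mM 4-hydroxytamoxifen instead of estradiol. Isotherm fitted.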

Sequence of Estrogen receptor beta (Q92731 whole entry, the tested form may be a part): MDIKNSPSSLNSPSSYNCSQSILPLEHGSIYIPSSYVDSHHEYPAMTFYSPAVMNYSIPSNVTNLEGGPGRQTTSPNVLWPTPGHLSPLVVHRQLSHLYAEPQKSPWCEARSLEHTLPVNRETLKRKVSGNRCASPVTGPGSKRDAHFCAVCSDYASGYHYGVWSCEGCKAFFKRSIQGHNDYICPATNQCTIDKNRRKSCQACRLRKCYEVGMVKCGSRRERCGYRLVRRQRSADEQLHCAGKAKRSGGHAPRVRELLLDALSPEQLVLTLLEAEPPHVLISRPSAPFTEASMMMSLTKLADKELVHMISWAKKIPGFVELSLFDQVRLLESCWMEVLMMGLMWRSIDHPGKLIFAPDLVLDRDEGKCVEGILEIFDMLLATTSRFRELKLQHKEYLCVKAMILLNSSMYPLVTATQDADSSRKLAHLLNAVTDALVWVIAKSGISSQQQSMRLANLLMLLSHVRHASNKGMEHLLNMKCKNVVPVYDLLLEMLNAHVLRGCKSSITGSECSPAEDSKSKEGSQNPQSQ

CC[C@H](C)[C@@H]1NC(=O)C[C@H](NC(=O)[C@H](CCCNC(=N)N)NC(=O)CCNC(=S)Nc2ccc3c(c2)C(=O)OC32c3ccc(O)cc3Oc3cc(O)ccc32)C(=O)NCC(C(=O)N[C@@H](CCCNC(=N)N)C(=O)NC(CC(C)(C)C)C(=O)NC(CC(C)(C)C)C(=O)N[C@@H](CCC(N)=O)C(N)=O)NC(=O)C(CC(C)(C)C)NC1=O (some centres undefined)
Kd (Progesterone receptor): 248 nM
Activity [1]: Active
Drug uptake [2]: Active
Kd (Estrogen receptor): 67 nM
Kd (Estrogen receptor beta): 297 nM
Drug uptake [3]: Active
Drug uptake [4]: Active
Selectivity ratio (Homo sapiens): 3.7
Activity [5]: inactive
